Compound activity deposited in PubChem BioAssay by several laboratories.
Casp6 inh: human caspase-6 inhibitors, primary screen, biochemical, VEID-R110 fluorescence, single point, set 2; purified caspase-6, Z-VEID-R110 cleavage fluorescence; actives 0.53% (n = 350,000); P55212; inhibition, % at 12.5 µM; AID 686996, 2013;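 active = mean inhibition across replicates at least about 35%, with every replicate also reaching that limit, limit read from the data; inconclusive = only one of the two criteria met; inactive = neither criterion met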
Target sequence (P55212 24-179 limits assumed): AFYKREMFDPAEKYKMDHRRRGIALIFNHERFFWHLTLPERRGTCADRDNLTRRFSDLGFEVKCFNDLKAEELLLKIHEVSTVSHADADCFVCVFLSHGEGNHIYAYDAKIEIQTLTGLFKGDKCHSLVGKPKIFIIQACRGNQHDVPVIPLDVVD
Target sequence (P55212 194-293 limits assumed): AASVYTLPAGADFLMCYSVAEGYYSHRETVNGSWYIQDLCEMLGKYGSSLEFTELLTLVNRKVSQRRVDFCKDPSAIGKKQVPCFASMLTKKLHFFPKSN
Vif inh: HIV Vif self-association inhibitors, primary screen, imaging, HEK293T, single point; actives 0.35% (n = 340,000); HEK293T cells, Vif self-association by quenched fluorescence, 24 h; inhibition, % at 7.49 µM; AID 602346, 2012; in the data active = inhibition above about 50%, passing the limit was not always enough; inconclusive = no clear call, values can overlap the other calls; inactive = below about 31%
T cell modulator: modulators of CD8 T cell-vesicle binding, primary screen, mouse 2C CD8+ T cells, flow cytometry; actives 0.068% (n = 330,000); response (vesicle binding), % at 7 µM; 2C CD8+ T cell-vesicle binding; stronger effect = lower value;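 active = response, share of CD8 T cells binding vesicles, and their 90th percentile fluorescence all below set limits, cut at about 80% in these data, passing the limit was not always enough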;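 also: values below 100% mean blocked vesicle binding to the CD8+ T cells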
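Test system: purified 2C TCR transgenic mouse naive CD8+ T cells. Probe or stimulus: QL9-peptide-loaded Drosophila micro-vesicles bearing Ld, ICAM-1 and B7-1. Incubation: binding step 1.5 h, 37 °C, antibody labelling 20 min, ice. Measured by: flow cytometry of vesicle-bound cells.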
Myeloid diff MLP: induction of myeloid progenitor differentiation, primary screen, cell-based, flow cytometry, MLPCN library; ER-HoxA9 myeloid progenitors, lysozyme-GFP differentiation; calls only at 10 µM; actives 1% (n = 360,000); AID 624256, 2012;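 active = normalized GFP-positive differentiation at or above the plate's own cutoff, the solvent-only control mean plus 3 SD; inconclusive = no clear call, values can overlap the other calls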;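 also: cells exposed to compound for four days before flow analysis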
Myeloid diff: inducers of myeloid progenitor differentiation, confirmation, cell-based, GFP/Mac1 flow cytometry, cherry pick 01 | shares compounds with Myeloid diff MLP | calls only | AID 651706, 2012 | ER-HoxA9 myeloid progenitors, GFP/Mac1 double-positive flow | actives 2% (n = 2,300);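 active = share of green or green-and-red cells above 9 and 9% in run 1 or 4 and 3% in run 2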
GFP autofluor: flagged as fluorescent in myeloid differentiation counter-screen; ER-HoxA9 myeloid progenitors, no estrogen, GFP autofluorescence flow cytometry; vehicle wells 0%, positive control 100%; shares compounds with Myeloid diff MLP; actives 7.4% (n = 2,300); fluorescence response, % (test concentration not listed);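 active = over 5% cells positive for green fluorescent reporter, or over 2% positive for both it and APC stain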
Hits are given with their value; . = inactive; ? = inconclusive; / = no result given; + = active, no number. Hits are enriched below; roughly 1.4% of the tested compounds scored in any of these assays.

SMILES	Casp6 inh	Vif inh	T cell modulator	Myeloid diff MLP	Myeloid diff	GFP autofluor
CCN1C(=O)[C@H]2[C@H]3CN=C(SCC4CC4)N3[C@@](Cc3ccccc3)(C(=O)OC)[C@H]2C1=O	.	.	/	.	.	.
C=CCn1cnnc1SCC(=O)N(C1CCCCC1)C1CCS(=O)(=O)C1 (centres undefined)	.	.	.	.	.	.
COc1ccccc1NS(=O)(=O)c1cc([N+](=O)[O-])ccc1N/N=C/c1c[nH]c2ccccc12	/	.	.	+	.	46
COC(=O)[C@@H]1[C@@H](CO)[C@@H]2Cn3c(ccc(-c4ccccc4F)c3=O)[C@@H]2N1Cc1ccccc1	.	/	/	/	/	/
Cc1cc2nc(/C(C#N)=C\c3ccc(-c4ccccc4C(=O)O)o3)[nH]c2cc1C	.	/	.	.	.	.
CC(C)C/C(O)=C/c1nc2cc(Cl)ccc2oc1=O	/	.	.	.	.	.
O=C1c2ccccc2NC(c2ccc(F)cc2)N1Cc1ccco1 (centres undefined)	/	/	.	.	.	.
CC(=O)Nc1ccc(CC(=O)NCCC(c2ccccc2)c2ccccc2)cc1	.	.	.	+	.	.
CO[C@@H]1CN(C)C(=O)c2ccc(NC(=O)c3cnccn3)cc2OC[C@@H](C)NC[C@H]1C	.	/	/	/	/	/
COC(=O)c1cc(S(=O)(=O)N2CCOCC2)ccc1Sc1ccccc1N	/	/	.	.	.	.
C=CCc1cccc(C=Nc2cc(Br)ccc2O)c1O	/	.	.	+	.	.
O=c1[nH]c(SCc2ccccc2)nc2c1sc1ccccc12	.	.	.	+	.	.
CC1CCN(CCCNC(=O)c2cc3c(=O)n(C)c4ccccc4c3n2C)CC1	.	.	.	.	.	.
CC(=O)c1c(N2CCOCC2)nc(=S)n(-c2ccccc2)c1C	/	.	.	.	/	/
CCOc1cc(CNc2ccc(Br)cc2)cc(Br)c1OCC(=O)NC(C)(C)C	.	.	.	/	.	.
CC(=O)Nc1cc(-c2ccc(CO)cc2)cn2c(-c3ccc(F)c(Cl)c3)cnc12	.	.	/	+	.	.
O=C(CSc1nc(=O)n(CCCN2CCOCC2)c2c1CCCC2)Nc1ccc(F)cc1F	.	.	.	+	.	.
COc1ccccc1NS(=O)(=O)c1cc(NC(=O)c2cccs2)ccc1N1CCCCC1	.	.	.	+	.	.
CC(C)N(C(=O)[C@H]1C[C@H](CC(=O)NC(C)(C)C)C(=O)N2CCc3c([nH]c4cc(-c5ccco5)ccc34)[C@]12C)C(C)C	.	.	/	.	/	/
CS(=O)(=O)N(CC(=O)NCCSCc1ccccc1Cl)c1ccccc1F	.	.	.	.	/	/
COc1ccccc1NC(=O)c1c(NC(=O)c2ccco2)sc2c1CCC2	/	.	.	+	.	.
CCN1CCN(c2ccc(S(=O)(=O)N3CCCCC3)cc2NC(=O)c2ccc([N+](=O)[O-])o2)CC1	.	.	.	.	.	.
CCC(=O)N(C)C[C@H]1Oc2cc(C#CC3CCCC3)ccc2S(=O)(=O)N([C@@H](C)CO)C[C@H]1C	.	/	/	/	/	/
O=C(c1cnn2c(C(F)(F)F)cc(-c3ccccc3)nc12)N1CCCc2ccccc21	.	/	.	.	/	/
O=C(/C=C\c1ccco1)NC(=S)Nc1ccccc1O	49	.	.	.	.	.
SMILES	Casp6 inh	Vif inh	T cell modulator	Myeloid diff MLP	Myeloid diff	GFP autofluor
O=C1[C@@H]2Cc3c([nH]c4ccccc34)C(c3ccccc3)N2C(=O)CN1CCO (some centres undefined)	.	.	.	.	/	/
COc1cccc(OC(C)c2ccnc3nc(/N=C/N(C)C)nn23)c1 (centres undefined)	/	.	.	.	.	.
COc1ccc(S(=O)(=O)N(C)C[C@H]2Oc3c(NC(=O)C4CC4)cccc3C(=O)N([C@@H](C)CO)C[C@H]2C)cc1	.	/	/	/	/	/
Cc1ccc(CNC(=O)C(=O)NCC2OCCN2C(=O)c2cccs2)cc1 (centres undefined)	.	.	.	+	.	.
O=C(Nc1ccc2c(c1)OCO2)c1ccc(Br)c(S(=O)(=O)N2CCCC2)c1	/	.	.	+	.	.
O=[N+]([O-])c1ccc(/C=N/Nc2ncccc2[N+](=O)[O-])s1	.	.	.	.	.	.
O=C(Nc1ccc2c(c1)OCO2)C1CCN(S(=O)(=O)c2ccc3c(c2)OCCO3)CC1	/	.	.	.	.	.
C[C@H](NC(=O)C[C@@H]1C=C[C@@H](NC(=O)C2CCOCC2)[C@@H](CO)O1)c1ccccc1	.	/	/	/	/	/
Cc1ccc(OCc2nnc(SCc3nc4ccccc4[nH]3)n2Cc2ccco2)cc1	/	.	.	+	+	.
NC(=O)CC(NC(=O)Cc1ccc(Cl)cc1)c1ccc(NC2CCCCC2)c([N+](=O)[O-])c1 (centres undefined)	.	/	.	.	.	.
O=C1COc2ccc(C(=O)/C=C/c3ccccc3)cc2N1	/	.	.	.	.	.
COc1cc([C@H]2c3[nH]c4ccccc4c3C[C@H]3C(=O)N4[C@@H](c5cc(OC)c(OC)c(OC)c5)c5[nH]c6ccccc6c5C[C@H]4C(=O)N23)cc(OC)c1OC	/	.	.	.	/	/
CCOC(=O)C1=C(CCc2ccccc2)NC(=O)NC1c1ccc(Br)cc1 (centres undefined)	.	.	.	.	/	/
O=C(Nc1ccc(N2CCOCC2)cc1)c1ccc([N+](=O)[O-])o1	.	.	.	+	.	.
COc1ccc(-n2c(C)cc(C(=O)Cn3nnc4ccccc4c3=O)c2C)cc1	/	.	.	.	/	/
